# Assay results: PMC3540799 (NeuroImage, 2012)
# Where two headings read alike, the source gives them in different places.
# How the values were obtained:
# [1] = Dynamic PET/CT/MRI of the brain with compartmental pharmacokinetic modeling; type: in vivo, rhesus macaques; conditions: for k1 (influx rate constant) / k2 (efflux rate constant) / k3 rate constant: baseline
# Method in brief: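 Four rhesus macaques (2 male, 2 female): atropine 0.04 mg/kg i.m., ketamine 10–15 mg/kg i.m., isoflurane 1–3% in oxygen; i.v. tracer via saphenous vein. Baseline dynamic PET with the 18F-labelled HDAC substrate and, separately, its 18F-labelled cleavage product. Carotid-derived plasma input was corrected by plasma-to-blood ratio and radio-HPLC metabolite fractions. Rate constants came from two-input, three-tissue-compartment fitting of regional brain time-activity curves.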
# [2] = Radioactivity and radiolabeled metabolites in blood plasma; type: in vivo, rhesus macaques
# Method in brief: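 Macaques received atropine and ketamine i.m., then isoflurane 1–3% in oxygen. Tracer was given i.v. via saphenous vein, and venous blood (0.5 mL) was drawn at 0, 1, 2, 3, 5, 10 and 30 min. Whole blood and plasma were gamma counted. Heparinized plasma was extracted with 3 volumes acetonitrile and run on radio-HPLC. Parent and metabolite fractions came from peak areas, expressed as %ID/mL.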
# [3] = up to 3 hours post radiotracer administration; ref Nishii et al., 2011; cited from earlier work
# [4] = cited from earlier work
# [5] = test system: HDAC class IIa enzymes; assay: SAHA-mediated dose-dependent inhibition of [18F]FAHA accumulation in the brain; type: in vivo, rhesus macaques; conditions: pretreatment with increasing doses of SAHA; blood plasma
# [6] = test system: class IIa HDACs; type: biochemical; conditions: non-radiolabeled FAHA; 10 ng enzyme, 30 min at 30°C
# [7] = at 30 min after the radiotracer administration; ref Nishii R, 2007; cited from earlier work
# [8] = ref Hendricks, et al 2011, Zeglis
compound,measurement,setting,value
"O=C(O)C[18F] [[^18F]FACE, [^18F]fluoroacetate]",brain-to-muscle concentration ratio,[1]; 30 min post injection,0.78±0.28
same,whole brain-to-blood concentration ratio,[1]; 30 min post injection,0.55±0.18
same,k1 (influx rate constant),[1]; Amygdala,0.020 ± 0.035
same,k2 (efflux rate constant),[1]; Amygdala,0.088 ± 0.063
same,k3 rate constant,[1]; Amygdala,0.047 ± 0.040
same,k1 (influx rate constant),[1]; Cerebellum,0.055 ± 0.054
same,k2 (efflux rate constant),[1]; Cerebellum,0.202 ± 0.125
same,k3 rate constant,[1]; Cerebellum,0.044 ± 0.066
same,k1 (influx rate constant),[1]; Hippocampus,0.021 ± 0.034
same,k2 (efflux rate constant),[1]; Hippocampus,0.118 ± 0.031
same,k3 rate constant,[1]; Hippocampus,0.054 ± 0.039
same,k1 (influx rate constant),[1]; Inferior colliculus,0.019 ± 0.045
same,k2 (efflux rate constant),[1]; Inferior colliculus,0.034 ± 0.024
same,k3 rate constant,[1]; Inferior colliculus,0.022 ± 0.021
same,k1 (influx rate constant),[1]; Nucleus accumbens,0.056 ± 0.052
same,k2 (efflux rate constant),[1]; Nucleus accumbens,0.179 ± 0.146
same,k3 rate constant,[1]; Nucleus accumbens,0.025 ± 0.034
same,k1 (influx rate constant),[1]; Peri-aqueductal gray,0.021 ± 0.044
same,k2 (efflux rate constant),[1]; Peri-aqueductal gray,0.050 ± 0.034
same,k3 rate constant,[1]; Peri-aqueductal gray,0.026 ± 0.023
same,k1 (influx rate constant),[1]; Putamen,0.024 ± 0.033
same,k2 (efflux rate constant),[1]; Putamen,0.059 ± 0.063
same,k3 rate constant,[1]; Putamen,0.026 ± 0.031
same,k1 (influx rate constant),[1]; Temporal cortex,0.016 ± 0.046
same,k2 (efflux rate constant),[1]; Temporal cortex,0.037 ± 0.014
same,k3 rate constant,[1]; Temporal cortex,0.033 ± 0.018
same,k1 (influx rate constant),[1]; Thalamus,0.020 ± 0.482
same,k2 (efflux rate constant),[1]; Thalamus,0.048 ± 0.067
same,k3 rate constant,[1]; Thalamus,0.022 ± 0.022
same,k1 (influx rate constant),[1]; White matter,0.015 ± 0.019
same,k2 (efflux rate constant),[1]; White matter,0.089 ± 0.103
same,k3 rate constant,[1]; White matter,0.029 ± 0.022
same,k1 (influx rate constant),[1]; Whole brain,0.045 ± 0.034
same,k2 (efflux rate constant),[1]; Whole brain,0.170 ± 0.145
same,k3 rate constant,[1]; Whole brain,0.033 ± 0.065
same,efflux rate constant k2FACE relative to that of [18F]FAHA,[1]; fold less than [18F]FAHA,4 to 10 fold
same,[18F]fluoride in blood plasma,[2]; 30 min post [18F]FACE administration,< 2 % of total radioactivity
same,Partition of [18F]FACE-derived radioactivity in blood between RBCs and plasma,"[2]; rhesus monkey, in vivo",70.2±8.4%
same,[18F]fluorocitrate anabolite in blood,[3],not detectable
Nc1ccccc1NC(=O)c1ccc(CN[11C](=O)OCc2cccnc2)cc1 [[^11C]MS-275],accumulation in the brain (PET),"[4]; ref Hooker, et al 2010",did not accumulate in the brain
same,blood-brain barrier (BBB) permeability,"[4]; ref Hooker, et al 2010",poor
"O=C(CCCCCCC(=O)Nc1ccccc1)NO [SAHA, vorinostat]",effect on circulation half-time and AUC of [18F]FAHA,[5],dose-dependent log-linear increase
"O=C(C[18F])NCCCCCC(=O)Nc1ccccc1 [[^18F]FAHA, 6-([^18F]fluoroacetamido)-1-hexanoicanilide]",Kcat values for class IIa HDACs compared with other classes of HDACs,[6],two orders of magnitude higher
same,k1 (influx rate constant),[1]; Amygdala,0.512 ± 0.1283
same,k2 (efflux rate constant),[1]; Amygdala,0.493 ± 0.118
same,k3 rate constant,[1]; Amygdala,0.259 ± 0.093
same,k1 (influx rate constant),[1]; Cerebellum,0.645 ± 0.2594
same,k2 (efflux rate constant),[1]; Cerebellum,1.001 ± 0.475
same,k3 rate constant,[1]; Cerebellum,0.380 ± 0.279
same,k1 (influx rate constant),[1]; Hippocampus,0.595 ± 0.071
same,k2 (efflux rate constant),[1]; Hippocampus,0.883 ± 0.738
same,k3 rate constant,[1]; Hippocampus,0.279 ± 0.213
same,k1 (influx rate constant),[1]; Inferior colliculus,0.706 ± 0.2366
same,k2 (efflux rate constant),[1]; Inferior colliculus,0.644 ± 0.312
same,k3 rate constant,[1]; Inferior colliculus,0.267 ± 0.108
same,k1 (influx rate constant),[1]; Nucleus accumbens,0.626 ± 0.5812
same,k2 (efflux rate constant),[1]; Nucleus accumbens,1.181 ± 1.6532
same,k3 rate constant,[1]; Nucleus accumbens,0.401 ± 0.296
same,k1 (influx rate constant),[1]; Peri-aqueductal gray,0.619 ± 0.2961
same,k2 (efflux rate constant),[1]; Peri-aqueductal gray,0.554 ± 0.256
same,k3 rate constant,[1]; Peri-aqueductal gray,0.236 ± 0.088
same,k1 (influx rate constant),[1]; Putamen,0.708 ± 0.3726
same,k2 (efflux rate constant),[1]; Putamen,0.731 ± 0.617
same,k3 rate constant,[1]; Putamen,0.328 ± 0.079
same,k1 (influx rate constant),[1]; Temporal cortex,0.438 ± 0.2453
same,k2 (efflux rate constant),[1]; Temporal cortex,0.558 ± 0.2452
same,k3 rate constant,[1]; Temporal cortex,0.158 ± 0.056
same,k1 (influx rate constant),[1]; Thalamus,0.765 ± 0.4308
same,k2 (efflux rate constant),[1]; Thalamus,0.604 ± 0.365
same,k3 rate constant,[1]; Thalamus,0.192 ± 0.032
same,k1 (influx rate constant),[1]; White matter,0.463 ± 0.2052
same,k2 (efflux rate constant),[1]; White matter,0.810 ± 0.269
same,k3 rate constant,[1]; White matter,0.187 ± 0.135
same,k1 (influx rate constant),[1]; Whole brain,0.424 ± 0.2637
same,k2 (efflux rate constant),[1]; Whole brain,0.611 ± 0.5713
same,k3 rate constant,[1]; Whole brain,0.192 ± 0.222
same,whole brain Ki of [18F]FAHA relative to Ki of [18F]FACE,[1]; whole brain,about 50 fold
same,fraction of [18F]FAHA catabolized to [18F]FACE in blood plasma,[2]; by 30 min post injection,almost all
same,accumulation of [18F]FAHA in the brain,[7],significant accumulation
"O=C(CCCCCCC(=O)Nc1ccc([18F])cc1)NO [[^18F]SAHA, [^18F]suberoylanilide hydroxamic acid]",accumulation in the brain (PET),[4]; [8],did not accumulate in the brain
same,washout from the brain,[4]; [8],excessive washout
